Assay results of several laboratories.
Each line is one published result; the experiments were not run side by side.
MET M1250T: Hepatocyte growth factor receptor (MET, Homo sapiens, UniProt P08581, M1250T)
MET Y1235D: Hepatocyte growth factor receptor (MET, Homo sapiens, UniProt P08581, Y1235D)
MET: Hepatocyte growth factor receptor (MET, Homo sapiens, UniProt P08581)

O=C(NCCCN1CCOCC1)c1ccc(Nc2ncc(Cl)c(-c3ccc(Cl)s3)n2)cc1
remaining binding (MET M1250T; binding, competition with immobilised ligand; 1 µM): 13%

CN(C)c1nccc(-c2cnc3ncccn23)n1
remaining binding (MET M1250T; binding; 1 µM): 91%

O=C(c1ccc(Nc2nccc(-c3cc4ccccc4s3)n2)cc1)N1CCC(N2CCCC2)CC1
remaining binding (MET Y1235D; binding, competition with immobilised ligand; 1 µM): 85%

Cc1c(C(=O)O)cc(-c2ccc(C3CCNCC3)cc2)c2ccc(-c3ccc(C(F)(F)F)cc3)cc12
remaining binding (MET; cell-free assay, competition with immobilised ligand; 1 µM): 100%

COc1ccnn2ncc(-c3ccnc(N(C)C)n3)c12
remaining binding (MET; binding; 1 µM): 92%

CCCCN(CCCC)C(=O)CN1C[C@H](c2cc(OC)c3c(c2)OCO3)[C@@H](C(=O)O)[C@@H]1CC(C)(C)CCC
remaining binding (MET Y1235D; cell-free assay, competition with immobilised ligand; 1 µM): 100%

CNC(=O)[C@@H]1CC[C@@H](n2c(-c3ccc4cnccc4c3)nc3ccc(C(=O)NCc4cccc(C(N)=O)c4)cc32)C1
remaining binding (MET Y1235D; binding, competition with immobilised ligand; 1 µM): 92%

FC(F)(F)c1ccc2c(c1)nc(-c1cccnc1)n2C1CC1
remaining binding (MET Y1235D; cell-free assay, competition with immobilised ligand; 1 µM): 100%

O=C(c1ccc(Nc2ncc(Cl)c(-c3cc4ccccc4s3)n2)cc1)N1CCC(N2CCCC2)CC1
remaining binding (MET; binding, competition with immobilised ligand; 1 µM): 82%

C[C@@H]1CN(c2ccc3ncc(-c4ccc5[nH]nc(C6CC6)c5c4)n3n2)C[C@H](C)O1
remaining binding (MET; binding, competition with immobilised ligand; 50 nM): 89%

CCN1CCN(Cc2ccc(C(=O)Nc3ccc(C)c(Oc4ccc5c(c4)CC(=O)N5)c3)cc2C(F)(F)F)CC1
remaining binding (MET Y1235D; binding, competition with immobilised ligand; 1 µM): 100%

c1cnn2ncc(-c3ccnc(N4CCC45COC5)n3)c2c1
remaining binding (MET M1250T; binding; 1 µM): 41%

CN(C(=O)c1ccccc1)c1cc(N(C)c2ccc3c(c2)CCc2ccc(C(=O)NCCN4CCOCC4)cc2C3=O)ccc1F
remaining binding (MET Y1235D; cell-free assay, competition with immobilised ligand; 1 µM): 85%

CN(C)c1nccc(-c2cnn3ncccc23)n1
remaining binding (MET Y1235D; binding; 1 µM): 90%

O=C(NCCCN1CCOCC1)c1ccc(Nc2nccc(-c3cc4ccccc4s3)n2)cc1
remaining binding (MET; binding, competition with immobilised ligand; 1 µM): 100%

c1cncc(-c2cccc(Nc3nccc(NC4CCCCC4)n3)c2)c1
remaining binding (MET M1250T; binding, competition with immobilised ligand; 10 µM): 29%

Nc1ncc2c(n1)-c1c([nH]c3ccc(C#CC4CC4)cc13)CCCC2
remaining binding (MET Y1235D; binding, competition with immobilised ligand; 1 µM): 92%

CCS(=O)(=O)c1cc2cc(C[C@](O)(CC(C)(C)c3ccc(F)cc3C(N)=O)C(F)(F)F)[nH]c2cn1
remaining binding (MET; cell-free assay, competition with immobilised ligand; 1 µM): 98%

COc1cnc(Nc2cccc(S(N)(=O)=O)c2)nc1N1CCN(c2ccccc2)C(=O)C1
remaining binding (MET Y1235D; binding, competition with immobilised ligand; 1 µM): 100%

COc1ncc2cc3ccccc3nc2c1C#N
remaining binding (MET M1250T; cell-free assay, competition with immobilised ligand; 5 µM): 100%

C[C@@H]1CCN(c2nccc(-c3cnn4ncccc34)n2)C1
remaining binding (MET Y1235D; binding; 1 µM): 79%

Cc1nc(N2CC[C@@H](O)C2)ncc1-c1cc(C(F)(F)F)cc2[nH]ncc12
remaining binding (MET; cell-free assay, competition with immobilised ligand; 1 µM): 100%

O=C(Nc1c[nH]nc1C(=O)NC1CCNCC1)c1cc(F)cc(F)c1
remaining binding (MET Y1235D; binding, competition with immobilised ligand; 1 µM): 100%

Cc1cnc(Nc2ccc(C(=O)N3CCC(N4CCCC4)CC3)cc2)nc1-c1cc2ccccc2s1
remaining binding (MET; binding, competition with immobilised ligand; 1 µM): 100%

COc1cnc(Nc2cccc(S(N)(=O)=O)c2)nc1N1CCN(c2ccccc2)CC1
remaining binding (MET; binding, competition with immobilised ligand; 1 µM): 100%

CN(C)C(=O)Cn1cc(-c2nc([C@@](C)(c3ccc(-c4cnc(N)nc4)cc3)C3CC3)no2)cn1
remaining binding (MET Y1235D; cell-free assay, competition with immobilised ligand; 1 µM): 96%

COC(=O)Nc1nc2ccc(C(=O)c3ccccc3)cc2[nH]1
remaining binding (MET; cell-free assay, competition with immobilised ligand; 10 µM): 32%

CC(=O)N1CCC(c2ccc(C(=O)NC3=NCCN3)cc2C(F)(F)F)CC1
remaining binding (MET M1250T; cell-free assay, competition with immobilised ligand; 1 µM): 84%

Cc1cnn2ncc(-c3ccnc(N(C)C)n3)c2c1
remaining binding (MET M1250T; binding; 1 µM): 61%

O=C(c1ccc(Nc2ncc(Cl)c(-c3ccc(Cl)s3)n2)cc1)N1CCC(N2CCCC2)CC1
remaining binding (MET M1250T; binding, competition with immobilised ligand; 1 µM): 6.5%

N[C@@H]1CCN(c2nccc(-c3cnn4ncccc34)n2)C1
remaining binding (MET; binding; 1 µM): 60%

CN1CCN(c2ccc(Nc3nccc(-c4cccc([N+](=O)[O-])c4)n3)cc2C(F)(F)F)CC1
remaining binding (MET Y1235D; binding; 10 µM): 27%

O=C(NCC1CCOCC1)c1n[nH]cc1NC(=O)c1c(F)cccc1F
remaining binding (MET M1250T; binding, competition with immobilised ligand; 1 µM): 90%
